Data from publication PMC7196279 (Biomedicine & pharmacotherapy = Biomedecine & …, 2020).
Read-outs that look alike come from different tables or passages of the source. Bridges are numbered along the chain shown (N, C = ends). Where no end group is shown, it is not given here.

Experiments:
[1] = test system: sarco/endoplasmic reticulum calcium ATPase (SERCA); format: cell-based; conditions: all four lines, thapsigargin pretreatment 1 μM final concentration
In short: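 Fluo-3 AM-loaded cells (60 min, 37 °C) were washed four times and treated with thapsigargin (1 μM final) for 5 min. The Ca2+ mobilization assay was then run with agonist concentration series, with untreated controls in parallel on the same plates. The Fluo-3 read was FMAX − F0. N = 3 experiments, five replicates per dose.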

[2] = test system: sarco/endoplasmic reticulum calcium ATPase (SERCA); format: cell-based; conditions: all four OT receptor cell lines, thapsigargin pretreatment
In short: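 Cells were incubated with FMP Blue in Locke's buffer at 37 °C for 40 min. Thapsigargin was added, followed by 5 min more incubation. The membrane potential assay was then run with agonist concentration series. Fluorescence was read at ex 530/em 565 nm every 2 s for 200 s after a 60 s baseline. Response was FMIN − F0.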

[3] = test system: Ca^2+-activated K^+ channels; format: cell-based, Chinese hamster; conditions: tOT receptor CHO cells; for inhibition of AVP induced hyperpolarization / inhibition of Leu^8-OT induced hyperpolarization / inhibition of Pro^8-OT induced hyperpolarization: inhibitor pretreatment
In short: (§1)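 Receptor-expressing CHO-K1 cells were loaded with FMP Blue in Locke's buffer (pH 7.4) at 37 °C for 35 min. Paxilline, TRAM-34 and/or apamin were then added, followed by 10 min more incubation. Baseline was read for 60 s, then log concentrations of agonist were added and ex 530/em 565 nm was read every 2 s for 200 s. NS-1619 or SKA-31 stimulation followed paxilline (30 μM) or TRAM-34 pretreatment respectively. Response was FMIN − F0. N = 3 experiments, 10 replicates per dose.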

[4] = test system: Ca^2+-activated K^+ channels; conditions: hOT receptor CHO cells, cited from earlier work
[5] = test system: Ca^2+-activated K^+ channels; format: cell-based, Chinese hamster; conditions: mOT receptor CHO cells, inhibitor pretreatment
[6] = test system: Ca^2+-activated K^+ channels; format: cell-based, Chinese hamster; conditions: hOT receptor CHO cells, inhibitor pretreatment
[7] = test system: Ca^2+-activated K^+ channels; format: cell-based, Chinese hamster; conditions: qOT receptor CHO cells; for inhibition of AVP induced hyperpolarization / inhibition of Leu^8-OT induced hyperpolarization / inhibition of Pro^8-OT induced hyperpolarization: inhibitor pretreatment
In short: as §1

[8] = test system: Ca^2+-activated K^+ channels; conditions: mOT receptor CHO cells, cited from earlier work
[9] = target: Human Kappa-opioid (κO) receptor (Homo sapiens, UniProt P41145); assay: Membrane potential assay in κOR-CHO cells; format: cell-based; conditions: κOR-CHO cells pretreated with pertussis toxin
Gi/o = format: cell-based; conditions: PTX 150 ng/ml
[10] = target: T1, macaque oxytocin receptor (qOTR) (Macaca mulatta, UniProt P56494); assay: Ca2+ mobilization assay; format: cell-based
T1 sequence (P56494 1-389): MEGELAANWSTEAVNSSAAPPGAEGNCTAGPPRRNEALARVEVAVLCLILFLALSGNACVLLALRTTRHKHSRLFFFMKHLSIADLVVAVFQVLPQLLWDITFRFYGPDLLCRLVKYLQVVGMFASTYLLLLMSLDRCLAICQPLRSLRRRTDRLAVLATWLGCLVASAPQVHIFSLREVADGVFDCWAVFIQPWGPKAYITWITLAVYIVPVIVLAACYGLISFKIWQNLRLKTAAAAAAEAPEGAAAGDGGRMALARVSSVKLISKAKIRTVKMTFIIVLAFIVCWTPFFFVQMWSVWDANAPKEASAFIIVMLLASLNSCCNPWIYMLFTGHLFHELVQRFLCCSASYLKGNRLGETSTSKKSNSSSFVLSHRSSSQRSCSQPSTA

Chain of Human Kappa-opioid (κO) receptor (P41145 whole entry): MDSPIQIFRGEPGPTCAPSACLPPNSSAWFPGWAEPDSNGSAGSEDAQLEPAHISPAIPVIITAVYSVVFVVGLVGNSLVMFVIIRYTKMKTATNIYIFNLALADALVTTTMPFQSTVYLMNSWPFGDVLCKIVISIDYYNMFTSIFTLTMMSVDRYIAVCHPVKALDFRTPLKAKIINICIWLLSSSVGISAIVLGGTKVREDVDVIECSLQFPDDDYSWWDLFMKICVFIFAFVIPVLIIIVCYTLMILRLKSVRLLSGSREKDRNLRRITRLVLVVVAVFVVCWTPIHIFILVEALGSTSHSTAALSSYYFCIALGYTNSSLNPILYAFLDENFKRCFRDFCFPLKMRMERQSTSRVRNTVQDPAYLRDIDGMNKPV

C/C=C(/C)C(=O)O[C@H]1C(C)=C2[C@H]([C@@H]1OC(=O)CCCCCCC)[C@@](C)(OC(C)=O)C[C@H](OC(=O)CCC)[C@@]1(O)[C@H]2OC(=O)[C@@]1(C)O [thapsigargin]
effect on AVP and OT-analog evoked increases in Ca2+ [1]: blocked
effect on hyperpolarization produced by AVP, Leu^8-OT, and Pro^8-OT [2]: eliminated

CC(C)(O)[C@H]1O[C@H]2CC[C@@]3(C)[C@@](O)(CC[C@H]4Cc5c([nH]c6ccccc56)[C@@]43C)C2=CC1=O [paxilline]
block of NS-1619 evoked hyperpolarization ([3]; 30 μM paxilline): 80%
inhibition of AVP induced hyperpolarization [3]: 13%
inhibition of Leu^8-OT induced hyperpolarization [3]: 38%
inhibition of Pro^8-OT induced hyperpolarization [3]: 39%
effect on BKCa activator NS-1619 response [4]: inhibited
inhibition of AVP induced hyperpolarization [5]: 20%
inhibition of AVP induced hyperpolarization [6]: 52%
block of NS-1619 evoked hyperpolarization ([7]; 30 μM paxilline): 72%
inhibition of AVP induced hyperpolarization [7]: 20%
inhibition of Leu^8-OT induced hyperpolarization [7]: 46%
inhibition of Pro^8-OT induced hyperpolarization [7]: 35%
effect on BKCa activator NS-1619 response [8]: inhibited

apamin: selective inhibitor of SKCa channels (CNCKAPETALCARRCQQH-NH2; disulfide 1-11, 3-15; UniProt P01500 28-45, looked up)
inhibition of AVP induced hyperpolarization [3]: did not significantly affect
inhibition of Leu^8-OT induced hyperpolarization [3]: ≤ 15%
inhibition of Pro^8-OT induced hyperpolarization [3]: ≤ 15%
inhibition of AVP induced hyperpolarization ([3]; listed as Apamin): ≤ 15%
contribution to (inhibition of) Leu^8-OT induced membrane hyperpolarization ([4]; apamin pretreatment): ≤ 15%
contribution to (inhibition of) Pro^8-OT induced membrane hyperpolarization ([4]; apamin pretreatment): ≤ 15%
inhibition of AVP induced hyperpolarization [5]: did not significantly affect
inhibition of AVP induced hyperpolarization ([5]; listed as Apamin): ≤ 15%
inhibition of AVP induced hyperpolarization [6]: did not significantly affect
inhibition of AVP induced hyperpolarization ([6]; listed as Apamin): ≤ 15%
inhibition of AVP induced hyperpolarization [7]: did not significantly affect
inhibition of Leu^8-OT induced hyperpolarization [7]: ≤ 15%
inhibition of Pro^8-OT induced hyperpolarization [7]: ≤ 15%
inhibition of AVP induced hyperpolarization ([7]; listed as Apamin): ≤ 15%
contribution to (inhibition of) Leu^8-OT induced membrane hyperpolarization ([8]; apamin pretreatment): ≤ 15%
contribution to (inhibition of) Pro^8-OT induced membrane hyperpolarization ([8]; apamin pretreatment): ≤ 15%

Clc1ccccc1C(c1ccccc1)(c1ccccc1)n1cccn1 [TRAM-34]
inhibition of SKA-31 hyperpolarization ([3]; 300 nM TRAM-34 pretreatment): 78%
inhibition of AVP induced hyperpolarization [3]: 25%
inhibition of Leu^8-OT induced hyperpolarization [3]: 38%
inhibition of Pro^8-OT induced hyperpolarization [3]: 37%
effect on hyperpolarizing response to KCa3.1 channel opener SKA31 [4]: inhibited
inhibition of AVP induced hyperpolarization [5]: 33%
inhibition of AVP induced hyperpolarization [6]: 61%
inhibition of SKA-31 hyperpolarization ([7]; 300 nM TRAM-34 pretreatment): 92%
effect on hyperpolarizing response to KCa3.1 channel opener SKA31 [8]: inhibited

Pertussis toxin
effect on DynorphinA1-13-NH2 hyperpolarizing response [9]: abolished
effect on AVP induced hyperpolarization (Gi/o; any of the four cell lines (mOTR, tOTR, qOTR, hOTR)): did not inhibit
effect on Leu^8-OT induced hyperpolarization (Gi/o; tOT or qOT receptor cell lines): did not inhibit
effect on Pro^8-OT induced hyperpolarization (Gi/o; tOT or qOT receptor cell lines): did not inhibit

NC(=O)CC[C@@H]1NC(=O)[C@H](Cc2ccccc2)NC(=O)[C@H](Cc2ccc(O)cc2)NC(=O)[C@@H](N)CSSC[C@@H](C(=O)N2CCC[C@H]2C(=O)N[C@@H](CCCN=C(N)N)C(=O)NCC(N)=O)NC(=O)[C@H](CC(N)=O)NC1=O [AVP, arginine vasopressin]
EC50 [10]: 49.8 nM
